Assay results from ChEMBL document CHEMBL4376807, “Hydroxamic Acid Derivatives of β-Carboline/Hydroxycinnamic Acid Hybrids Inducing Apoptosis and Autophagy through the PI3K/Akt/mTOR Pathways” (J Nat Prod, 2019).
Calls of active or inactive are those of the source. The rule behind the calls is not given here.

What was measured:
Bel-7402 [1] = assay: Effect on AKT expression in human Bel7402 cells at 1 to 2.5 uM after 24 to 72 hrs by Western blot analysis; format: ADME, cell-based; details: bel-7402, 2.5 µM
Method in brief: (§1)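 Bel7402 cells (1.5 × 10^5/mL) exposed to compound at 1.0 and 2.5 μM for 24 or 72 h. Lysates (0.05 mg/lane) separated on 12% SDS-PAGE and blotted to nitrocellulose. Probed for total Akt, phospho-Akt (Ser473), total mTOR and phospho-mTOR, HRP secondary, chemiluminescent detection. Quantified from three separate assays, mean ± SD.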

Bel-7402 [2] = assay: Induction of apoptosis in human Bel7402 cells assessed as increase in cleaved caspase-3 level at 1 uM after 72 hrs by Western blot analysis; format: functional, cell-based
Method in brief: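 Subconfluent Bel7402 cells (1.5 × 10^5/mL) exposed to vehicle or compound for 72 h, then lysed. Lysates (0.05 mg/lane) run on 12% SDS-PAGE, transferred to nitrocellulose, blocked in 5% nonfat milk. Probed for Bax, Bcl-2, cleaved caspase-3 and cleaved PARP, with HRP secondary and chemiluminescence. Levels normalized to β-actin; three separate assays, mean ± SD.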

Histone deacetylase 8 = biological target: T1, Histone deacetylase 8 (Homo sapiens, UniProt Q9BY41); assay: Inhibition of human HDAC8 using Boc-Lys (Ac)-AMC as substrate incubated for 60 mins by fluorimetric assay
T1 sequence (Q9BY41 whole entry): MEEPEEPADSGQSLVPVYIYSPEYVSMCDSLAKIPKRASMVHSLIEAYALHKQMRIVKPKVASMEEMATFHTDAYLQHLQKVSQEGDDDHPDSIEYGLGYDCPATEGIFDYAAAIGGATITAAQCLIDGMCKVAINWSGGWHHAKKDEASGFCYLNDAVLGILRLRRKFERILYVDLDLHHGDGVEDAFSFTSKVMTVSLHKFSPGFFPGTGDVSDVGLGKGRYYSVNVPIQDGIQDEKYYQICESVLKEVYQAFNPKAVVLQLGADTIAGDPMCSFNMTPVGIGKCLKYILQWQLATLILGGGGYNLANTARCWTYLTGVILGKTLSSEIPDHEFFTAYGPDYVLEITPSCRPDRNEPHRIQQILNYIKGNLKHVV

Bel-7402 [3] = assay: Induction of apoptosis in human Bel7402 cells assessed as annexin-V positive cells at 1 uM after 72 hrs by Annexin-V/PI staining based flow cytometry relative to control; format: functional
Method in brief: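 Bel7402 cells (10 000) cultured overnight, then exposed to compound at 1.0 or 5.0 μM, or vehicle, for 72 h. Harvested, stained with annexin-V APC and 7-AAD for 15 min. Apoptotic percentage measured by flow cytometry (APC ex 633/em 660 nm; 7-AAD ex 488/em 647 nm). Three separate assays, mean ± SD.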

HepG2 = assay: Antiproliferative activity against human HepG2 cells after 72 hrs by MTT assay; format: functional, cell-based; details: HepG2, 72 h
[4] = Inhibition of PI3K/AKT/mTOR signaling in human Bel7402 cells assessed as reduction in mTOR phosphorylation after 24 to 72 hrs by Western blot analysis; format: cell-based; method in brief: as §1
[5] = biological target: T2, Protein deacetylase HDAC6 (Homo sapiens, UniProt Q9UBN7); assay: Inhibition of human HDAC6 using Boc-Lys (Ac)-AMC as substrate incubated for 60 mins by fluorimetric assay
T2 sequence (Q9UBN7 whole entry): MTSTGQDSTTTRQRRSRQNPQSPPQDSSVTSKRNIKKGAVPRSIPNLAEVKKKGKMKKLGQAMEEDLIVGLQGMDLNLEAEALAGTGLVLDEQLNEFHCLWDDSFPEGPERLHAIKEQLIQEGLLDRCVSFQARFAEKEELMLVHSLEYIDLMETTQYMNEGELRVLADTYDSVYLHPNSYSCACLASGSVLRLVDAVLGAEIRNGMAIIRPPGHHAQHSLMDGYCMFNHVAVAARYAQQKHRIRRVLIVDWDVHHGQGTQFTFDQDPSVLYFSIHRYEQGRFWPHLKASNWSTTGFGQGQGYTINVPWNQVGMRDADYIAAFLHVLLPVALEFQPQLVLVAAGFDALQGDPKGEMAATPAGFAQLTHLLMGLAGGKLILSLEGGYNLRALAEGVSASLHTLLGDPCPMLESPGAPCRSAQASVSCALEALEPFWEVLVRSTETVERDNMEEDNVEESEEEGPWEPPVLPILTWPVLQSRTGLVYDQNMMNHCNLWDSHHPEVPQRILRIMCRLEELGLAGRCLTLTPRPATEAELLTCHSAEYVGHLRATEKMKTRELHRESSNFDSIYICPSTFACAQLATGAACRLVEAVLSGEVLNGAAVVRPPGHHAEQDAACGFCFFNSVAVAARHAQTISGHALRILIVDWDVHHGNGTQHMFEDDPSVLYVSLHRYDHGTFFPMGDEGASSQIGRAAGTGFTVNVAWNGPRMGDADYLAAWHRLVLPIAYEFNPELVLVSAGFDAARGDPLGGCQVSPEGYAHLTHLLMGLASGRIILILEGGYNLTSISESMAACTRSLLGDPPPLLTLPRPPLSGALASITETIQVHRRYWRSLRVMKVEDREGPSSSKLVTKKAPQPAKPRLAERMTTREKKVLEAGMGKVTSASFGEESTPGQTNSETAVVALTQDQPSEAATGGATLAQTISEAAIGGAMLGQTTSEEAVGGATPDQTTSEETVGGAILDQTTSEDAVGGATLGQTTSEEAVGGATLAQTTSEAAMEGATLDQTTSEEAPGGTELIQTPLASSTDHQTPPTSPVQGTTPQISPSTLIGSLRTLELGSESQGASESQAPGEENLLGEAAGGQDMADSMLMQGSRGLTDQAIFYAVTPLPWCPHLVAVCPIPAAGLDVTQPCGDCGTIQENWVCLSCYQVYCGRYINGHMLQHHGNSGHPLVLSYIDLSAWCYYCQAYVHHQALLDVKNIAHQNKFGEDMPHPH

Bel-7402 [6] = assay: Induction of autophagy in human Bel7402 cells assessed as upregulation of Beclin1 level at 1 to 5 uM after 24 to 72 hrs by Western blot analysis; format: functional, cell-based
Method in brief: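 Bel7402 cells (1.5 × 10^5/mL) exposed to compound at indicated doses, or vehicle, for 24 or 72 h. Lysates (0.05 mg/lane) separated on 12% SDS-PAGE, blotted to nitrocellulose, blocked in 5% milk. Probed with anti-LC3, anti-p62 and anti-beclin-1, HRP secondary, chemiluminescent detection. Levels quantified relative to β-actin; three separate assays, mean ± SD.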

Homo sapiens = species on record: Homo sapiens; assay: Selectivity ratio of IC50 for human HDAC3 to IC50 for human HDAC6
Method in brief: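 Recombinant human HDAC1, 3, 6 and 8 (fluorimetric kit) incubated with compound over a range of concentrations and Boc-Lys(Ac)-AMC substrate at 37 °C for 60 min. Reaction quenched with lysine developer; after 30 min, fluorescence read at ex 355/em 460 nm. Inhibition taken relative to control and IC50 fitted; ratios built from these IC50s.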

IC50 (Histone deacetylase 8): > 1 µM | IC50 (HepG2): 1.4 µM | IC50 [5]: 0.013 µM | Ratio IC50 (Homo sapiens): 7 to 11
Compound: COc1ccc(-c2nc(NCCCOc3ccc(/C=C/C(=O)NO)cc3OC)cc3c2[nH]c2ccccc23)cc1
Activity (Bel-7402 [1]): Non-Toxic | Activity (Bel-7402 [2]): Active | Activity (Bel-7402 [3]): 49.6% | inhibition [4]: Dose-dependent effect | Activity (Bel-7402 [6]): Active
